Laboratory results: ChEMBL document CHEMBL1135821, “Unique overlap in the prerequisites for thrombin inhibition and oral bioavailability resulting in potent oral antithrombotics” (J Med Chem, 2002)
One block for each compound: values may come before it.

What was measured:
[1] = Half life was reported; format: ADME
[2] = Oral bioavailability; format: ADME, organism-based; conditions: eutheria, in vivo
In short: (§1)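 Rats (275-325 g) with jugular cannula placed under methohexital one day earlier; dogs dosed by both routes with at least 2 weeks wash-out. IV and oral gavage in separate rats. At least six blood samples in EDTA. Plasma anti-IIa activity measured with S-2238 against a compound-spiked plasma calibration. %F = PO AUC divided by dose-normalized mean IV AUC ×100, AUC by trapezium rule.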

[3] = molecular target: T1, Prothrombin (Homo sapiens, UniProt P00734); assay: Inhibitory activity against thrombin.
[4] = molecular target: T1, Prothrombin; assay: Antithrombotic potency in the Aortic flow model in rats was reported; format: functional; conditions: Rattus norvegicus; target entry is the homologue from another species
In short: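 Rats (350-500 g body wt) were weighed. A silk thread (size 4/0, uncoated), knotted twice and protruding 3 mm from a catheter, was introduced via the left common carotid artery and positioned in the aorta. The carotid was clamped and the iliac clamp released. After 10 min of blood circulation, the thread was removed and rinsed, and thrombus weight and length were measured.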

[5] = Bioavailability in rat (Wistar); format: ADME, organism-based; conditions: in vivo; in short: as §1
[6] = Bioavailability in dog; format: ADME, organism-based, Canis lupus familiaris; conditions: in vivo; in short: as §1
[7] = Half life value in wistar rats; format: ADME, organism-based; conditions: rat, in vivo
In short: (§2)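 Elimination half-life after IV dosing of cannulated rats (275-325 g) or dogs, at least six EDTA plasma samples. Plasma samples diluted in Tris-NaCl pH 7.4, incubated 2 min with 0.5 U/mL human thrombin, then S-2238 added. ΔOD405 taken between 2 and 22 min and read against a calibration of compound spiked in pooled plasma. Fitted by iterative Simplex procedure.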

[8] = Half life value determined in dog; format: ADME, Canis lupus familiaris; conditions: in vivo; in short: as §2
[9] = Half life value in rat was determined; format: ADME, organism-based; conditions: in vivo; in short: as §2
[10] = Bioavailability in rat; format: ADME, organism-based; conditions: in vivo; in short: as §1
[11] = Half life value in dog was determined; format: ADME, organism-based, Canis lupus familiaris; conditions: in vivo; in short: as §2
[12] = Bioavailability determined in rat; format: ADME, organism-based; conditions: in vivo; in short: as §1
[13] = Clearance was reported; format: ADME, organism-based; conditions: in vivo
[14] = Bioavailability in dog determined; format: ADME, organism-based, Canis lupus familiaris; conditions: in vivo; in short: as §1

Structure (SMILES): NCCCC[C@H](NC(=O)[C@@H]1CCCN1C(=O)[C@H](N)CC1CCCCC1)C(=O)C(=O)O
half-life [1]: 9 min
bioavailability [2]: 9%
Ki [3]: 0.14 nM

half-life [1]: 23 min
bioavailability [2]: 23%
ED50 (nM min-1 kg-1) [4]: 19
Ki [3]: 2.6 nM
Structure (SMILES): NCCCC[C@H](NC(=O)[C@@H]1CCCN1C(=O)[C@@H](CC1CCCCC1)NCC(=O)O)C(=O)c1nccs1

bioavailability [5]: 37%
half-life [5]: 32 min
Ki [3]: 0.33 nM
bioavailability [6]: 68%
half-life [7]: 22 min
Structure (SMILES): NCCCC[C@H](NC(=O)[C@@H]1C=CCN1C(=O)[C@@H](CC1CCCCC1)NCC(=O)O)C(=O)C(=O)O

Structure (SMILES): NCCCC[C@H](NC(=O)[C@@H]1CCN1C(=O)[C@@H](CC1CCCCC1)NCC(=O)O)C(=O)C(=O)O
bioavailability [5]: 15%
half-life [8]: 42 min
Ki [3]: 0.5 nM
bioavailability [6]: 1%
half-life [7]: 21 min

bioavailability [5]: < 5%
Ki [3]: 3.5 nM
half-life [7]: 17 min
Structure (SMILES): NCCCC[C@H](NC(=O)[C@@H]1CCCN1C(=O)[C@H](N)CC1CCCCC1)C(=O)c1nccs1

Ki [3]: > 1000 nM
Structure (SMILES): COc1ccc2ccc(S(=O)(=O)N[C@@H](CCCCN)C(=O)N3CCC(C)CC3)cc2c1

Ki [3]: 1.4 nM
Structure (SMILES): NCCCC[C@H](NC(=O)[C@@H]1CCCN1C(=O)[C@H](N)Cc1ccccc1)C(=O)C(=O)O

Ki [3]: 204 nM
Structure (SMILES): NCCCC[C@H](NC(=O)[C@@H]1CCCN1C(=O)CC(c1ccccc1)c1ccccc1)C(=O)c1nccs1

Structure (SMILES): NCCCC[C@H](NC(=O)[C@@H]1CCCN1C(=O)[C@@H](CC1CCCCC1)NCC(=O)O)C(=O)c1ncco1
half-life [1]: < 5 min
bioavailability [2]: 28%
Ki [3]: 0.42 nM

Structure (SMILES): NCCCC[C@H](NC(=O)[C@@H]1CCCN1C(=O)[C@@H](CC1CCCCC1)NCC(=O)O)C(=O)C(=O)NCCc1ccccc1
half-life [9]: 17 min
bioavailability [10]: 23%
Ki [3]: 0.84 nM

Ki [3]: > 1000 nM
Structure (SMILES): O=C(c1nccs1)[C@H](CCCCO)NC(=O)[C@@H]1CCCN1C(=O)CC(c1ccccc1)c1ccccc1

half-life [9]: 8 min
bioavailability [10]: 25%
Ki [3]: 0.82 nM
Structure (SMILES): NCCCC[C@H](NC(=O)[C@@H]1CC2CCCCC2N1C(=O)[C@@H](CC1CCCCC1)NCC(=O)O)C(=O)C(=O)O (stereo partly drawn)

Structure (SMILES): NCCCC[C@H](NC(=O)CN(C(=O)[C@@H](CC1CCCCC1)NCC(=O)O)C1CCCC1)C(=O)C(=O)O
half-life [9]: 18 min
bioavailability [10]: 2%
Ki [3]: 0.21 nM

half-life [9]: 58 min
half-life [11]: 108 min
bioavailability [10]: 32%
Ki [3]: 1.1 nM
bioavailability [6]: 71%
Structure (SMILES): CC(C)OC(=O)C(=O)[C@H](CCCCN)NC(=O)[C@@H]1CCCN1C(=O)[C@@H](CC1CCCCC1)NCC(=O)O

Ki [3]: 376 nM
Structure (SMILES): CC1(C)CCN(C(=O)[C@@H](CC2CCCCC2)NCC(=O)O)[C@@H]1C(=O)N[C@@H](CCCCN)C(=O)C(=O)O

bioavailability [2]: 27%
Structure (SMILES): CC1CNc2c(cccc2S(=O)(=O)N[C@@H](CCCNC(=N)N)C(=O)N2CC[C@@H](C)C[C@@H]2C(=O)O)C1 (stereo partly drawn) [ARGATROBAN]

Structure (SMILES): NC(N)=NCCC[C@H](NC(=O)[C@@H]1CCCN1C(=O)[C@@H](N)Cc1ccccc1)C(=O)c1nccs1
half-life [1]: 5 min
bioavailability [2]: < 5%
Ki [3]: 0.3 nM

Structure (SMILES): NCCCC[C@H](NC(=O)[C@@H]1CCCCN1C(=O)[C@@H](CC1CCCCC1)NCC(=O)O)C(=O)C(=O)O
bioavailability [12]: 6%
Ki [3]: 0.29 nM
half-life [7]: 5 min

Structure (SMILES): CCS(=O)(=O)N[C@H](CC1CCCCC1)C(=O)N1CCC[C@H]1C(=O)N[C@@H](CCCCN)C(=O)c1nccs1
Ki [3]: 2 nM

clearance [13]: 0.417 mL/min
bioavailability [14]: 24%
half-life [8]: 78 min
bioavailability [2]: 39%
ED50 (nM min-1 kg-1) [4]: 7.5
Ki [3]: 0.29 nM
half-life [7]: 19 min
Structure (SMILES): NCCCC[C@H](NC(=O)[C@@H]1CCCN1C(=O)[C@@H](CC1CCCCC1)NCC(=O)O)C(=O)C(=O)O

Ki [3]: 1 nM
Structure (SMILES): NC(N)=NCCC[C@@H]1NC(=O)[C@@H]2CCCN2C(=O)[C@@H](NC=O)CNC(=O)/C=C/[C@H](Cc2ccc(O)cc2)NC(=O)[C@@H](Cc2ccccc2)NC(=O)C1=O [CYCLOTHEONAMIDE A]

Ki [3]: > 1000 nM
Structure (SMILES): COc1ccc2ccc(S(=O)(=O)N[C@@H](CCCCN)C(=O)c3nccs3)cc2c1

Ki [3]: > 1000 nM
Structure (SMILES): NCCCC[C@H](NC(=O)CN(C1CC1)C1Cc2ccccc2C1)C(=O)c1nccs1

Ki [3]: 15 nM
Structure (SMILES): NCCCC[C@H](NC(=O)[C@@H]1CCCN1C(=O)[C@H](CC(=O)O)NS(=O)(=O)Cc1ccccc1)C(=O)C(=O)O

Structure (SMILES): NCCCC[C@H](NC(=O)CN(C(=O)[C@H](N)CC1CCCCC1)C1CC1)C(=O)c1nccs1
Ki [3]: 13 nM

Ki [3]: 146 nM
Structure (SMILES): NCCCC[C@H](NC(=O)[C@@H]1CCCN1C(=O)[C@H](N)Cc1ccccc1)C(=O)c1nccs1
